Consider 9 compounds from PMC5984530 (Proceedings of the National Academy of Sciences of the …, 2018).

Where a chain is given by its changes, count along the chain named.

For series [1], the target named is T1, HlCHIL1 protein (Humulus lupulus, UniProt A0A2U7XUH7).
T1 sequence (A0A2U7XUH7 1-214): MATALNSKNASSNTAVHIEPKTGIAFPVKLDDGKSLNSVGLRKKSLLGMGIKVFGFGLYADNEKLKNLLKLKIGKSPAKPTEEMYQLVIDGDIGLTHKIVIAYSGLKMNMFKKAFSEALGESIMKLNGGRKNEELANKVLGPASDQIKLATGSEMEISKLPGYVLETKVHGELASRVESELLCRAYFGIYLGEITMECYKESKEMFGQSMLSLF
Kind of series: Differential scanning fluorimetry. The settings on record: for binding to CHIL1 protein (in words): wild-type HlCHIL1, differential scanning fluorimetry; for ΔTmmax: wild-type HlCHIL1, thermal shift dose-response. It counts as binding. In a few lines: (§1)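 Purified HlCHIL protein (wild-type or point mutant), 5 μM, was mixed with Protein Thermal Shift buffer and dye. Test ligand was serially diluted from 250 μM to 0.12 μM (12 points). Melting was followed on a real-time PCR instrument. Kd and ΔTmmax were fitted from the dose–response of thermal shift against ligand concentration.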

Series [2] addresses T2, CHIL2 (Humulus lupulus, UniProt A0A2U7XUE3).
T2 sequence (A0A2U7XUE3 1-209): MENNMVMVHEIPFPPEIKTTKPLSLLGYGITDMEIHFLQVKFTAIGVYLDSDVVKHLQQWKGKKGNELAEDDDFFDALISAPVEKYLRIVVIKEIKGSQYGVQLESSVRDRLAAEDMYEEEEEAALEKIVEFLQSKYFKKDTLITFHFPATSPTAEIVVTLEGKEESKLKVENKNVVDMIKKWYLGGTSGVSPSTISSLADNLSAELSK
Description: Protein-metabolite interaction assay. It is filed as binding. The settings on record: same incubation conditions, 8 h at 4 °C.

For series [3], the target named is T3, CHIL1^V139F (Humulus lupulus, UniProt A0A2U7XUH7, V139F).
T3 sequence (A0A2U7XUH7 1-214 V139F): T1 sequence (A0A2U7XUH7 1-214) with V139F
Kind of series: Differential scanning fluorimetry binding assay with CHIL1 V139F mutant. The method in brief:
as §1
(Differential scanning fluorimetry follows unfolding on heating by fluorescence.)

Series [4] concerns the target T4, CHIL1^A143F (Humulus lupulus, UniProt A0A2U7XUH7, A143F).
T4 sequence (A0A2U7XUH7 1-214 A143F): T1 sequence (A0A2U7XUH7 1-214) with A143F
Description: Differential scanning fluorimetry binding assay with CHIL1 A143F mutant. Conditions: thermal shift dose-response. The method in brief:
as §1

Series [5] deals with T5, CHIL1^V139F/A143F (Humulus lupulus, UniProt A0A2U7XUH7, A143F/V139F).
T5 sequence (A0A2U7XUH7 1-214 V139F/A143F): T1 sequence (A0A2U7XUH7 1-214) with V139F, A143F
It is filed as binding. Conditions: thermal shift dose-response.

For series [6], the target named is T6, His-tagged CHIL1 (Humulus lupulus, UniProt A0A2U7XUH7).
T6 sequence (A0A2U7XUH7 1-214): T1 sequence (A0A2U7XUH7 1-214)
Kind of series: Protein-metabolite interaction assay. It is filed as binding. The method in brief:
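His-tagged CHIL1 was expressed in E. coli BL21 and purified by Ni-NTA. Protein (30 μg) was incubated for 8 h at 4 °C with yeast extract (about 200 μM N/NC, 5 μM DMX) in 50 mM Tris·HCl pH 7.5 with 20% methanol. Protein was captured on MagneHis Ni beads. Bead-bound and supernatant compounds were extracted with ethyl acetate and measured by LC-QQQ-MS/MS (MRM 341.0→165.0). Beads alone were the control; n = 3.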

For series [7], the target named is T7, CHS_H1 (Humulus lupulus, UniProt Q9FEY5).
T7 sequence (Q9FEY5 1-389): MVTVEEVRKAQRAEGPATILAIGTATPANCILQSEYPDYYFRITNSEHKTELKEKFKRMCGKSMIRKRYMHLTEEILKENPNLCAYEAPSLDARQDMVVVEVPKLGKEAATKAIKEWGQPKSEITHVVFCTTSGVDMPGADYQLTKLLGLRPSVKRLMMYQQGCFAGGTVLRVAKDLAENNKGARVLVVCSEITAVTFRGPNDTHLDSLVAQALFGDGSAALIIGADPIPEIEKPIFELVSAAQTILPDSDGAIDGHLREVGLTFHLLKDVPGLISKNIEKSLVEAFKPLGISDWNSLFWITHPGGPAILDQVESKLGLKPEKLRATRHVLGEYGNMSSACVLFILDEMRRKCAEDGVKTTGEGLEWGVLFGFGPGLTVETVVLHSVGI
Description: In vitro chalcone synthase assay, kinetic parameters, CHS_H1 alone. It is filed as biochemical. Conditions: 2 μg CHS_H1; other substrate fixed: 150 μM malonyl-CoA or 40 μM p-coumaroyl-CoA. The method in brief:
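Purified recombinant CHS_H1 (2 μg) was run in standard reactions: 50 mM Tris·HCl pH 7, 0.1 mg/mL BSA, 30 °C, 60 min. One substrate was fixed (40 μM p-coumaroyl-CoA or 150 μM malonyl-CoA) while the other was varied. Products were extracted and quantified. Apparent Km came from Hanes plots; n = 3, means ± SD.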

In the case of `CC(C)=CCc1c(O)cc2c(c1O)C(=O)C[C@@H](c1ccc(O)cc1)O2` [6PN, 6-prenylnaringenin], the “binding to CHIL1 protein (in words)” value in series [1] is listed as “no such binding could be detected”.

As to `CC(C)=CCc1c(O)cc(O)c2c1O[C@H](c1ccc(O)cc1)CC2=O` [8PN, 8-prenylnaringenin], the “binding to CHIL1 protein (in words)” value in series [1] is “no such binding could be detected”. Moreover, in series [2], the “CHIL2-associated compound (in words)” value is given as “no CHIL2-associated DMX or 8PN were detected”.

One may read the Kd as the free concentration of one partner at which half of the binding sites on the other are occupied at equilibrium, for simple one-to-one binding. For the compound `CC(C)=CCc1c(O)cc(O)c(C(=O)/C=C/c2ccc(O)cc2)c1O` [DMX, demethylxanthohumol], the Kd was found to be 25.1 µM in series [1] and 10 µM in series [3]. Besides, the ΔTmmax in series [1] is 10.23 °C; in series [3] (CHIL1^V139F, thermal shift dose-response), 10.15 °C; in series [4] it was 10.87 °C; in series [5], 5.26 °C. The “enrichment of DMX levels by CHIL1 protein (bound vs solution)” value in series [6] (incubation 8 h at 4 °C with yeast extract (DMX/6PN/8PN)) is 14.2 fold. In series [6] (incubation 8 h at 4 °C, n = 3), the “ratio of (DMX)/(total DMX) in CHIL1-bound chemical mixture” value is listed as 19.7%. For the same compound, in series [6] (supernatant, incubation 8 h at 4 °C), the “ratio of (DMX)/(total DMX) in solution” value is 1.39%. The “CHIL2-associated compound (in words)” value in series [2] was “no CHIL2-associated DMX or 8PN were detected”.

As a reminder, the Km is the concentration of substrate that gives half-maximal velocity. As for `CC(C)(COP(=O)(O)OP(=O)(O)OC[C@H]1O[C@@H](n2cnc3c(N)ncnc32)[C@H](O)[C@@H]1OP(=O)(O)O)[C@@H](O)C(=O)NCCC(=O)NCCSC(=O)CC(=O)O` [Malonyl-CoA], in series [7], the Kcat came out at 0.24 ± 0.03 s^−1 × 10^−3 and the Michaelis-Menten constant (Km) turned out to be 10.1 ± 2.99 µM.

Regarding `O=C1C[C@@H](c2ccc(O)cc2)Oc2cc(O)cc(O)c21` [N, naringenin], in series [1], the “binding to CHIL1 protein (in words)” value is “no such binding could be detected”.

In the case of `COc1cc(O)c(CC=C(C)C)c(O)c1C(=O)/C=C/c1ccc(O)cc1` [XN, 3′-prenyl-6′-O-methylchalconaringenin], the “binding to CHIL1 protein (in words)” value in series [1] is listed as “no such binding could be detected”.

Regarding `CCCCCCCCCCCC(=O)O` [lauric acid], the ΔTmmax in series [1] stood at 5.0 °C.

With `CCCCCCCCCCCCCC(=O)O` [myristic acid], in series [1], the Kd came out at 3.45 µM and the ΔTmmax came to 3.55 °C.

Take `CC(C)(COP(=O)(O)OP(=O)(O)OC[C@H]1O[C@@H](n2cnc3c(N)ncnc32)[C@H](O)[C@@H]1OP(=O)(O)O)[C@@H](O)C(=O)NCCC(=O)NCCSC(=O)/C=C/c1ccc(O)cc1` [p-Coumaroyl-CoA]: in series [7], the Kcat was found to be 0.21 ± 0.02 s^−1 × 10^−3 and the Km is 4.82 ± 0.99 µM.
